Experimental data published in publication PMC5756543 (The Journal of Nutritional Biochemistry, 2017).

Experiments:
[1] = test system: Caco-2 cells; assay: HT transport and phase II metabolism across differentiated Caco-2 monolayers; type: in vitro ADME, human; details: for rate of appearance of HT conjugate in apical compartment / rate of appearance of HT conjugate in basal compartment: 20 μM HT apical, HT-7-sul as HT-3′-sul equivalents; for decrease of HT-3′-glu 2 formation: acetate: in both compartments; for effect on efflux of HT-7-glu to both compartments: chronic treatment 1 mM 14 days (discussion)
How it was run: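 Caco-2 monolayers on transwells were pretreated apically with 1 mM SCFA/lactate or mix from day 7 to day 21–23. Cells were equilibrated in HBSS (1.8 mM CaCl2, pH 7.4) for 30 min at 37°C, and monolayers below 930 Ω cm2 TEER were discarded. Apical 20 µM test compound was applied for 1 h. Both compartments were sampled with 100 µM ascorbic acid and analysed by LC-MS/MS MRM (daidzein internal standard, matrix-matched calibration). n=6 in duplicate; t test.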

[2] = test system: ABCG2 protein; assay: ABCG2 protein abundance by ProteinSimple WES in Caco-2 cells; type: cell-based, human; details: vs control; for decrease of ABCG2 protein levels: 1 mM 14 days
How it was run: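 Transwell Caco-2 monolayers received 1 mM apical SCFA/lactate or mix (0.25 mM each) from day 7 and were lysed at 21–23 days in Bicine-CHAPS with inhibitors, then BCA-quantified. For capillary WES, 1.5 mg/ml lysate was used with 95°C denaturation for 5 min. α-Tubulin loading control came from the same sample in separate capillaries. Peak areas were quantified. Mean of 3–6 biological replicates ±S.E.M.; t test.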

[3] = test system: MCT1 (SLC16A1) mRNA; assay: MCT1 gene expression by ddPCR in Caco-2 cells; type: cell-based, human; details: 1 mM 14 days, vs control
How it was run: (§1)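 Caco-2 cells were seeded on transwells at 6×104 cm−2 and grown 21–23 days. From day 7 the apical medium was FBS-free with 1 mM Na-acetate, -propionate, -butyrate, -lactate or an equimolar mix (0.25 mM each); basal medium had 20% FBS; 0.1% DMSO served as control. RNA (1 µg) was reverse-transcribed. Duplex TaqMan ddPCR used 0.65 ng cDNA per reaction, with target FAM and TBP VIC. Copies/ng cDNA were derived by Poisson analysis. Four biological replicates from two seedings, each with three technical replicates; t test.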

[4] = test system: Caco-2 cells; assay: SA transport across differentiated Caco-2 monolayers; type: in vitro ADME, human; details: for increase of SA in the basolateral compartment / effect on SA transport: 1 mM 14 days, vs untreated cells; for increase of SA in the basolateral compartment: n=6, P=.003
How it was run: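 Pretreated Caco-2 transwell monolayers (1 mM apical SCFA/lactate or mix from day 7, used at 21–23 days) were equilibrated in HBSS (pH 7.4) for 30 min at 37°C; monolayers under 930 Ω cm2 TEER were excluded. Apical 1 mM MCT substrate was incubated for 30 min. Both compartments were analysed by HPLC-UV at 303 nm, with DMCA internal standard at 326 nm. Six biological replicates in duplicate; t test, P<.01.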

[5] = test system: MCT4 (SLC16A3) mRNA; assay: MCT4 gene expression by ddPCR in Caco-2 cells; type: cell-based, human; details: vs control; for increase of MCT4 mRNA: 1 mM 14 days (mix 0.25 mM each), n=4
How it was run: as §1

[6] = test system: MCT4 protein; assay: MCT4 protein abundance by ProteinSimple WES in Caco-2 cells; type: cell-based, human; details: 1 mM 14 days (mix 0.25 mM each), vs control
[7] = test system: ABCG2 mRNA; assay: ABCG2 gene expression by ddPCR in Caco-2 cells; type: cell-based, human; details: vs control; for effect on ABCG2 mRNA: 1 mM 14 days; for decrease of ABCG2 mRNA: 1 mM 14 days (mix 0.25 mM each)
How it was run: as §1

[8] = test system: UGT1A protein; assay: UGT1A protein abundance by ProteinSimple WES in Caco-2 cells; type: cell-based, human; details: 1 mM 14 days; for effect on UGT1A protein: vs control (discussion); for decrease of UGT1A protein levels: vs control
[9] = test system: MCT1 protein; assay: MCT1 protein abundance by ProteinSimple WES in Caco-2 cells; type: cell-based, human; details: 1 mM 14 days, vs control
[10] = test system: Caco-2 cells; assay: FA transport and metabolism across differentiated Caco-2 monolayers; type: in vitro ADME, human; details: for effect on transepithelial transport of FA (apical to basolateral): vs untreated (abstract, discussion); for effect on FA-sul in apical compartment / increase of FA-glu in basal compartment: n=6, P<.01
How it was run: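 Caco-2 monolayers were pretreated apically with 1 mM SCFA/lactate or mix from day 7 and used at 21–23 days after 30 min HBSS (pH 7.4) equilibration at 37°C; monolayers with TEER <930 Ω cm2 were discarded. Apical 500 µM test compound was applied for 1 h. Apical and basal samples were stabilised with ascorbic acid and spiked with acetic acid (10 mM final) and DMCA internal standard (10 µM final). LC-MS/MS MRM quantified parent and conjugates. Six biological replicates in duplicate; t test.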

[11] = test system: Caco-2 cells; assay: Transepithelial Electrical Resistance; type: cell-based, human; details: 1 mM apical pretreatment 14 days, n=36; for average TEER value after pretreatment: untreated 1149±23
How it was run: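 Caco-2 cells were seeded on transwells at 6×104 cm−2 and exposed apically from day 7 to 1 mM Na-acetate, -propionate, -butyrate, -lactate or mix in FBS-free medium (basal 20% FBS; 0.1% DMSO control). At 21–23 days, after HBSS washes and 30 min equilibration at 37°C, 10% CO2, TEER was measured with a voltohmmeter; t test.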

[12] = 1 mM 14 days, vs untreated, n=6, P<.01
[13] = 1 mM 14 days, vs untreated, n=6, P<.001

COc1ccc([C@@H]2CC(=O)c3c(O)cc(OS(=O)(=O)O)cc3O2)cc1O [HT-7-sul, hesperetin-7-O-sulfate]
rate of appearance of HT conjugate in apical compartment ([1]; untreated cells, 1 h): 2.6 ± 0.06 pmol/min
rate of appearance of HT conjugate in basal compartment ([1]; untreated cells, 1 h): 1.9 ± 0.03 pmol/min

CCCC(=O)O [butyrate, Na-butyrate]
effect on ABCG2 protein levels ([2]; 1 mM 14 days (mix 0.25 mM each)): not reflected in protein changes
decrease of MCT1 mRNA [3]: ~ 30%
increase of SA in the basolateral compartment [4]: 32%
effect on MCT4 mRNA ([5]; 1 mM 14 days): not affected
effect on MCT4 protein levels [6]: not affected
effect on ABCG2 mRNA [7]: decreased
effect on UGT1A protein [8]: did not affect
increase of MCT1 protein ([9]; n=3, P=.01): ~ 40%
effect on HT-3′-sul efflux to the apical direction ([1]; 1 mM 14 days, vs untreated): lower
increase of HT-7-glu in basal compartment [1, 12]: 23%
decrease of HT-3′-glu 2 formation [1, 12]: 30–40%
effect on efflux of HT-7-glu to both compartments [1]: increased
effect on transepithelial transport of FA (apical to basolateral) ([10]; 1 mM 14 days): strongly enhanced
effect on FA-sul in apical compartment ([10]; 1 mM 14 days, vs untreated): lower
increase of FA-glu in basal compartment ([10]; 1 mM 14 days, vs untreated): ~ 40%
average TEER value after pretreatment [11]: 1066±31 Ω cm^2
decrease of average TEER values ([11]; vs untreated cells): 7%

COc1ccc([C@@H]2CC(=O)c3c(O)cc(O[C@@H]4O[C@H](C(=O)O)[C@@H](O)[C@H](O)[C@H]4O)cc3O2)cc1O [HT-7-glu, Hesperetin-7-O-glucuronide]
conjugate formed (basal + apical) as share of original HT added apically ([1]; untreated cells, 1 h): 2.4%
rate of appearance of HT conjugate in apical compartment ([1]; untreated cells, 1 h): 3.87 ± 0.07 pmol/min
rate of appearance of HT conjugate in basal compartment ([1]; untreated cells, 1 h): 12.33 ± 0.57 pmol/min

COc1cc(/C=C/C(=O)O)ccc1O [FA, ferulic acid]
FA transported to the basal compartment ([10]; untreated cells, 500 μM FA (1 μmol) apical, 1 h): 1.73 ± 0.17 nmol/min
FA transported to basal compartment, share of added FA ([10]; untreated cells, after 1 h): 10.4%

COc1ccc(C2CC(=O)c3c(O)cc(O)cc3O2)cc1OS(=O)(=O)O (centres unmarked) [HT-3′-sul, hesperetin-3′-O-sulfate]
rate of appearance of HT conjugate in apical compartment ([1]; untreated cells, 1 h): 2.8 ± 0.1 pmol/min
rate of appearance of HT conjugate in basal compartment ([1]; untreated cells, 1 h): 2.53 ± 0.06 pmol/min

COc1ccc([C@@H]2CC(=O)c3c(O)cc(O)cc3O2)cc1O [HT, hesperetin]
HT transported unchanged to the basolateral compartment ([1]; cells not treated with SCFA, 20 μM HT (40 nmol) apical, 1 h): 87 ± 26 pmol/min
HT transported to basolateral compartment, share of HT added apically ([1]; cells not treated with SCFA, after 60 min incubation): 13%

CC(O)C(=O)[O-].[Na+] (centres unmarked) [lactate, Na-lactate]
decrease of ABCG2 protein levels [2]: ~ 50%
decrease of MCT1 mRNA [3]: 20–30%
effect on SA transport [4]: did not affect
decrease of MCT4 mRNA ([5]; 1 mM 14 days, P<.001): 20–30%
decrease of ABCG2 mRNA [7]: 20–30%
decrease of UGT1A protein levels [8]: ~ 30%
decrease of all HT phase II conjugates in apical compartment ([1]; 1 mM 14 days, vs untreated): 13–40%
effect on HT-3′-sul efflux to the apical direction ([1]; 1 mM 14 days, vs untreated): lower
effect on HT-3′-glu 1 in basolateral side [1, 12]: substantially decreased
effect on HT-3′-glu 2 in basolateral side [1, 12]: substantially decreased
effect on FA-sul in basolateral compartment ([10]; 1 mM 14 days, vs untreated): substantially decreased
effect on FA-sul in apical compartment ([10]; 1 mM 14 days, vs untreated): substantially decreased
average TEER value after pretreatment [11]: 1232±25 Ω cm^2
increase of TEER (resistance) ([11]; vs untreated cells): 7%

CC(=O)[O-].[Na+] [acetate, Na-acetate]
increase of MCT1 mRNA ([3]; n=4, P≤.02): ~ 20%
effect on SA transport [4]: did not affect
increase of MCT4 mRNA [5]: ~ 20%
effect on ABCG2 mRNA [7]: unaffected
decrease of UGT1A protein levels [8]: ~ 25%
decrease of MCT1 protein ([9]; n=3, P<.005): ~ 30%
effect on HT-3′-sul efflux to the apical direction ([1]; 1 mM 14 days, vs untreated): lower
decrease of HT-3′-glu 2 formation [1, 12]: 20%
effect on FA transport and metabolism ([10]; 1 mM 14 days, vs untreated): no effect

O=C(O)c1ccccc1O [SA, salicylic acid, reference compound]
SA transported to the basolateral side, share of original amount added apically ([4]; 1 mM SA apical, within 30 min): ~ 10%

CCC(=O)[O-].[Na+] [propionate, Na-propionate]
decrease of ABCG2 protein levels [2]: ~ 40%
effect on MCT1 gene expression [3]: unchanged
increase of SA in the basolateral compartment [4]: 21%
increase of MCT4 mRNA [5]: ~ 29%
effect on MCT4 protein levels [6]: without significant effects
decrease of ABCG2 mRNA [7]: ~ 18%
effect on UGT1A protein [8]: did not affect
effect on MCT1 protein levels [9]: without significant effects
effect on HT-3′-sul basolateral transport ([1]; 1 mM 14 days, vs untreated): stimulated
effect on HT-7-sul basolateral transport ([1]; 1 mM 14 days, vs untreated): stimulated
increase of HT-3′-glu 1 in basolateral side [1, 12]: 34%
increase of HT-7-glu in basal compartment [1, 12]: 42%
effect on efflux of HT-7-glu to both compartments [1]: increased
effect on FA-sul in basolateral compartment ([10]; 1 mM 14 days, vs untreated): favored over efflux to the apical compartment
increase of FA-glu in apical compartment ([10]; 1 mM 14 days, vs untreated): 72%
effect on transepithelial transport of FA (apical to basolateral) ([10]; 1 mM 14 days): strongly enhanced
higher concentration of DHFA in apical compartment [10, 13]: 4.1 fold
higher concentration of DHFA in basal compartment [10, 13]: 3.4 fold
increase of FA-glu in basal compartment ([10]; 1 mM 14 days, vs untreated): 83%
